Source: ChEMBL document CHEMBL3822416, “Design, Synthesis, and Structure-Activity Relationship Study of Novel Indole-2-carboxamide Derivatives as Anti-inflammatory Agents for the Treatment of Sepsis” (J Med Chem, 2016)
Active and inactive are the calls of the source. No cut-off for these calls is given here.

Key:
Mus musculus [1] = experiment: Decrease in MPO activity in C57BL/6 mouse lung at 10 mg/kg, iv after 6 hrs in presence of O-dianisidine dihydrochloride relative to control; type: ADME, organism-based; details: in vivo
Outline: (§1)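 Mice were given 10 mg/kg iv 15 min before 20 mg/kg LPS or without LPS; saline served as control, and animals were killed 6 h later. Lung supernatants were incubated with 0.01% H2O2 and O-dianisidine dihydrochloride 0.167 mg/mL for 30 min, with absorbance change at 460 nm. One unit degrades 1 µmol peroxide/min at 37 °C; values are expressed as units/g lung.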

Mus musculus [2] = experiment: Antiinflammatory activity in LPS-induced C57BL/6 mouse sepsis model assessed as reduction in airspace inflammation in lung at 10 mg/kg, iv administered 15 mins prior to LPS challenge measured after 6 hrs by hematoxylin and eosin staining; type: functional, organism-based
Outline: (§2)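 Male C57BL/6 mice (18-22 g), randomized into groups. Compound at 10 mg/kg was given by tail-vein injection 15 min before LPS 20 mg/kg; controls received saline. Animals were sacrificed 6 h after LPS. Lung was fixed in 4% paraformaldehyde, paraffin-embedded, cut at 5 µm and H&E stained. A pathologist, blinded, scored alveolar congestion, hemorrhage, neutrophil infiltration and alveolar wall thickness/hyaline membrane.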

Mus musculus [3] = experiment: Downregulation of TNF-alpha mRNA level in lung of LPS-induced C57BL/6 mouse sepsis model at 10 mg/kg, iv administered 15 mins prior to LPS challenge measured after 6 hrs by RT-qPCR analysis; type: functional, organism-based
Outline: (§3)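 Male C57BL/6 mice were given 10 mg/kg by tail-vein injection 15 min before 20 mg/kg LPS and killed after 6 h; lungs were harvested. RNA was extracted with TRIZOL and quantified by real-time quantitative PCR as relative mRNA amount.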

Mus musculus [4] = species on record: Mus musculus; experiment: Acute toxicity in C57BL/6 mouse liver by hematoxylin and eosin staining-based histopathologiacal analysis; type: organism-based; details: in vivo
Mus musculus [5] = experiment: Antiinflammatory activity in LPS-induced C57BL/6 mouse sepsis model assessed as decrease in pulmonary lobule structural changes at 10 mg/kg, iv administered 15 mins prior to LPS challenge measured after 6 hrs by hematoxylin and eosin staining; type: functional, organism-based; outline: as §2
Mus musculus [6] = experiment: Antiinflammatory activity in LPS-induced C57BL/6 mouse sepsis model assessed as inhibition of neutrophils infiltration in lung by measuring MPO activity at 10 mg/kg, iv administered 15 mins prior to LPS challenge measured after 6 hrs in presence of O-dianisidine dihydrochloride relative to control; type: functional, organism-based; outline: as §1
Mus musculus [7] = experiment: Antiinflammatory activity in LPS-induced C57BL/6 mouse sepsis model assessed as suppression of TNF-alpha release in serum at 10 mg/kg, iv administered 15 mins prior to LPS challenge measured after 6 hrs relative to control; type: functional, organism-based
Outline: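 Male C57BL/6 mice, 18-22 g, were injected via tail vein with 10 mg/kg 15 min before 20 mg/kg LPS; controls received saline. Blood was taken with a heparinized syringe 6 h after LPS under anesthesia. Serum TNF-α was measured by ELISA (pg/mL).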

RAW264.7 [8] = experiment: Inhibition of LPS-induced IL6 production in mouse RAW264.7 cells preincubated for 30 mins prior to LPS challenge measured after 24 hrs by ELISA; type: functional, cell-based; details: Mus musculus, RAW264.7; read-out: IC50
Outline: (§4)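 RAW 264.7 cells (ATCC) were grown in DMEM with 10% FBS and penicillin/streptomycin at 37 °C, 5% CO2. Cells were seeded at 400,000/well and incubated for 24 h, pretreated with compound for 30 min, then given 0.5 µg/mL LPS for 24 h. Medium TNF-α or IL-6 was measured by ELISA and normalized to total protein of viable cell pellets.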

Mus musculus [9] = experiment: Antiinflammatory activity in LPS-induced C57BL/6 mouse sepsis model assessed as inhibition of macrophage infiltration in lung at 10 mg/kg, iv administered 15 mins prior to LPS challenge measured after 6 hrs by F4/80 and hematoxylin-staining based microscopy; type: functional, organism-based
Outline: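 C57BL/6 males were dosed with 10 mg/kg iv (tail vein) 15 min before 20 mg/kg LPS and sacrificed 6 h later. Paraffin lung sections had antigen retrieval by pressure cooker in 10 mM citrate pH 6.5, then H2O2, 5% BSA block, anti-F4/80 overnight at 4 °C, HRP secondary, DAB and hematoxylin counterstain. The % F4/80-positive cells was counted in 10 random 200× fields per section.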

Mus musculus [10] = species on record: Mus musculus; experiment: Acute toxicity in C57BL/6 mouse kidney by hematoxylin and eosin staining-based histopathologiacal analysis; type: organism-based; details: in vivo
Mus musculus [11] = species on record: Mus musculus; experiment: Acute toxicity in C57BL/6 mouse heart by hematoxylin and eosin staining-based histopathologiacal analysis; type: organism-based; details: in vivo
Mus musculus [12] = experiment: Downregulation of COX2 mRNA level in lung of LPS-induced C57BL/6 mouse sepsis model at 10 mg/kg, iv administered 15 mins prior to LPS challenge measured after 6 hrs by RT-qPCR analysis; type: functional, organism-based; outline: as §3
Mus musculus [13] = experiment: Downregulation of IL-6 mRNA level in lung of LPS-induced C57BL/6 mouse sepsis model at 10 mg/kg, iv administered 15 mins prior to LPS challenge measured after 6 hrs by RT-qPCR analysis; type: functional, organism-based; outline: as §3
Mus musculus [14] = experiment: Toxicity in C57BL/6 mouse assessed as change in body weight at 20 mg/kg, iv administered for 7 days measured every 24 hrs of compound dosing relative to control; type: organism-based; details: in vivo
RAW264.7 [15] = experiment: Inhibition of LPS-induced TNF-alpha production in mouse RAW264.7 cells preincubated for 30 mins prior to LPS challenge measured after 24 hrs by ELISA; type: functional, cell-based; details: Mus musculus, RAW264.7; read-out: IC50; outline: as §4
Mus musculus [16] = experiment: Downregulation of IL-12 mRNA level in lung of LPS-induced C57BL/6 mouse sepsis model at 10 mg/kg, iv administered 15 mins prior to LPS challenge measured after 6 hrs by RT-qPCR analysis; type: functional, organism-based; outline: as §3
Mus musculus [17] = experiment: Downregulation of IL-33 mRNA level in lung of LPS-induced C57BL/6 mouse sepsis model at 10 mg/kg, iv administered 15 mins prior to LPS challenge measured after 6 hrs by RT-qPCR analysis; type: functional, organism-based; outline: as §3
Mus musculus [18] = experiment: Downregulation of IL-1beta mRNA level in lung of LPS-induced C57BL/6 mouse sepsis model at 10 mg/kg, iv administered 15 mins prior to LPS challenge measured after 6 hrs by RT-qPCR analysis; type: functional, organism-based; outline: as §3

SMILES | Activity (Mus musculus [1]) | Activity (Mus musculus [2]) | Activity (Mus musculus [3]) | Activity (Mus musculus [4]) | Activity (Mus musculus [5]) | inhibition (Mus musculus [6]) | Activity (Mus musculus [7]) | IC50 (RAW264.7 [8]) | inhibition (Mus musculus [9]) | Activity (Mus musculus [10]) | Activity (Mus musculus [11]) | Activity (Mus musculus [12]) | Activity (Mus musculus [13]) | Activity (Mus musculus [14]) | IC50 (RAW264.7 [15]) | Activity (Mus musculus [16]) | Activity (Mus musculus [17]) | Activity (Mus musculus [18])
CN1CCN(c2ccc(NC(=O)c3cc4cc(NC(=O)c5ccco5)ccc4n3Cc3ccc(C(F)(F)F)cc3)cc2)CC1 | Non-toxic | Active | Active | Non-toxic | Active | Active | Active | 2.9 µM | Active | Non-toxic | Non-toxic | Active | Active | Non-toxic | 2.66 µM | Active | Active | Active
CN1CCN(c2ccc(NC(=O)c3cc4cc(NC(=O)N(C)C)ccc4n3Cc3ccc(C(F)(F)F)cc3)cc2)CC1 | Non-toxic | Active | Active | Non-toxic | Active | Active | Active | 1.24 µM | Active | Non-toxic | Non-toxic | Active | Active | Non-toxic | 2.67 µM | Active | Active | Active
